Experimental data taken from ChEMBL document CHEMBL4145696 (J Med Chem, 2018).
Activity calls are given as the source filed them. The calls are words filed in the database; no cut-off is given here.

What was measured:
Bos taurus = species on record: Bos taurus; experiment: Inhibition of bovine brain tubulin polymerization at 10 uM measured every 1 min for 20 mins by spectrophotometry
PC-3 = experiment: Cytotoxicity in human PC3 cells assessed as reduction in cell viability incubated for 72 hrs by MTS assay; assay type: functional, cell-based; conditions: PC-3, 72 h
A-375 [1] = experiment: Antitumor activity against human A375 cells xenografted in mouse assessed as reduction in tumor volume at 15 mg/kg, ip dosed every other day for 2 weeks; assay type: functional, organism-based
Method in brief: (§1)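 Nude mice (6–8 weeks) implanted s.c. in dorsal flank with 2.5×10^6 log-phase A375 cells in serum-free, phenol red-free medium mixed with Matrigel. At ~100 mm³ tumours, randomized (n = 8); i.p. 100 μL every other day for 2 weeks in PEG300:PBS 1:1, vehicle control.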

[2] = Half life in human liver microsomes in presence of NADPH regeneration system
A-375 [3] = experiment: Antitumor activity against human A375 cells xenografted in mouse assessed as reduction in tumor volume at 30 mg/kg, ip dosed every other day for 2 weeks; assay type: functional, organism-based; method in brief: as §1
A-375 [4] = experiment: Antitumor activity against human A375 cells xenografted in mouse assessed as reduction in tumor weight at 30 mg/kg, ip dosed every other day for 2 weeks; assay type: functional, organism-based; method in brief: as §1
[5] = Cytotoxicity in human DU145-TxR cells assessed as reduction in cell viability incubated for 72 hrs by MTS assay; assay type: functional, cell-based
Method in brief: (§2)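 Prostate lines (parental PC-3 and DU-145, with paclitaxel- or docetaxel-resistant TxR sublines) grown in RPMI 1640 with 10% FBS and antibiotic/antimycotic at 37 °C, 5% CO2. Seeded at 1,800–3,500 cells/well overnight, then dosed at 10 concentrations, 0.03 nM–1 μM, plus DMSO vehicle, for 72 h, quadruplicate. MTS read at 490 nm; IC50 by nonlinear regression.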

RPMI-7951 = experiment: Cytotoxicity in human RPMI7951 cells assessed as reduction in cell viability incubated for 72 hrs by MTS assay; assay type: functional, cell-based; conditions: RPMI-7951, 72 h
[6] = Resistance index, ratio of IC50 for cytotoxicity in human DU145-TxR cells to IC50 for cytotoxicity in human DU145 cells; assay type: functional
Method in brief: (§3)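 Prostate lines cultured in RPMI 1640 with 10% FBS at 37 °C and 5% CO2: parental PC-3 with paclitaxel-resistant PC-3/TxR, and parental DU-145 with docetaxel-resistant DU-145/TxR. Cells seeded at 1,800–3,500/well and left overnight, then exposed 72 h to 10 concentrations (0.03 nM–1 μM) or DMSO vehicle, in quadruplicate. MTS read at 490 nm; IC50s by nonlinear regression; index = resistant IC50/parental IC50.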

Mus musculus [7] = experiment: Toxicity in human A375 cells xenografted mouse assessed as effect on body weight at 30 mg/kg, ip dosed every other day for 2 weeks relative to untreated control; assay type: organism-based; conditions: in vivo, 336 h
A-375 [8] = experiment: Antitumor activity against human A375 cells xenografted in mouse assessed as inhibition of tumor growth at 30 mg/kg, ip dosed every other day for 2 weeks relative to untreated control; assay type: functional; conditions: A-375, ip, 336 h, read-out: TGI; method in brief: as §1
M14 = experiment: Cytotoxicity in human M14 cells assessed as reduction in cell viability incubated for 72 hrs by MTS assay; assay type: functional, cell-based; conditions: M14, 72 h
Mus musculus [9] = experiment: Toxicity in human A375 cells xenografted mouse assessed as effect on body weight at 15 mg/kg, ip dosed every other day for 2 weeks relative to untreated control; assay type: organism-based; conditions: in vivo, 336 h
[10] = Cytotoxicity in human PC3-TxR cells assessed as reduction in cell viability incubated for 72 hrs by MTS assay; assay type: functional, cell-based
DU-145 = experiment: Cytotoxicity in human DU145 cells assessed as reduction in cell viability incubated for 72 hrs by MTS assay; assay type: functional, cell-based; conditions: DU-145, 72 h; method in brief: as §2
[11] = Resistance index, ratio of IC50 for cytotoxicity in human PC3-TxR cells to IC50 for cytotoxicity in human PC3 cells; assay type: functional; method in brief: as §3
A-375 [12] = experiment: Antitumor activity against human A375 cells xenografted in mouse assessed as inhibition of tumor growth at 15 mg/kg, ip dosed every other day for 2 weeks relative to untreated control; assay type: functional; conditions: A-375, ip, 336 h, read-out: TGI; method in brief: as §1
[13] = Intrinsic clearance in mouse liver microsomes in presence of NADPH regeneration system
A-375 [14] = experiment: Cytotoxicity in human A375 cells assessed as reduction in cell viability incubated for 72 hrs by MTS assay; assay type: functional, cell-based; conditions: A-375, 72 h
[15] = Half life in mouse liver microsomes in presence of NADPH regeneration system
[16] = Intrinsic clearance in rat liver microsomes in presence of NADPH regeneration system
[17] = Half life in rat liver microsomes in presence of NADPH regeneration system
[18] = Intrinsic clearance in human liver microsomes in presence of NADPH regeneration system
Homo sapiens = species on record: Homo sapiens; experiment: Cytotoxicity in human DU145-TxR cells assessed as reduction in cell viability up to 1 uM incubated for 72 hrs by MTS assay; assay type: functional, cell-based; method in brief: as §2
A-375 [19] = experiment: Antitumor activity against human A375 cells xenografted in mouse assessed as reduction in tumor weight at 15 mg/kg, ip dosed every other day for 2 weeks; assay type: functional; set-up: scale not given: the % may be the effect or the level left; method in brief: as §1

t1/2 [2]	CLint scaled ([13]; liver microsomes)	t1/2 [15]	CLint scaled ([16]; liver microsomes)	t1/2 [17]	CLint scaled ([18]; liver microsomes)	SMILES	IC50 (RPMI-7951)	IC50 (M14)	IC50 (A-375 [14])	also measured
–	–	–	–	–	–	CC(=O)O[C@H]1C(=O)[C@@]2(C)[C@H]([C@H](OC(=O)c3ccccc3)[C@]3(O)C[C@H](OC(=O)[C@H](O)[C@@H](NC(=O)c4ccccc4)c4ccccc4)C(C)=C1C3(C)C)[C@]1(OC(C)=O)CO[C@@H]1C[C@@H]2O [PACLITAXEL]	–	–	–	Activity (Homo sapiens): inactive; Activity (A-375 [1]): Active; Activity (A-375 [19]): 62.3%; IC50 (DU-145): 0.0015 µM; inhibition in vivo at 15 mg/kg (A-375 [12]): 70.7%
3.77 h	25.1 mL/min/kg	2.28 h	18.3 mL/min/kg	2.55 h	5.5 mL/min/kg	O=C(c1ccc2c(c1)OCO2)c1c[nH]c(-c2c[nH]c3ccccc23)n1	0.236 µM	0.155 µM	0.191 µM	–
–	–	–	–	–	–	COc1cc(C(=O)c2c[nH]c(-c3cccc4[nH]ccc34)n2)cc2c1OC=CO2	0.0348 µM	0.0138 µM	0.0171 µM	–
1.28 h	–	0.82 h	–	0.18 h	–	COc1cc(C(=O)c2c[nH]c(-c3c[nH]c4ccccc34)n2)cc2c1OCO2	–	0.0056 µM	0.0035 µM	CLint scaled ([13]; microsomes): 69.6 mL/min/kg; CLint scaled ([16]; microsomes): 253 mL/min/kg; CLint scaled ([18]; microsomes): 16.3 mL/min/kg
2.13 h	28.2 mL/min/kg	2.03 h	51.9 mL/min/kg	0.9 h	9.76 mL/min/kg	COc1cc(C(=O)c2c[nH]c(-c3c[nH]c4ccccc34)n2)cc2c1OCCO2	0.0292 µM	0.0113 µM	0.021 µM	–
–	–	–	–	–	–	COc1cc(C(=O)c2c[nH]c(-c3c[nH]c4cccc(C)c34)n2)cc2c1OC=CO2	0.0088 µM	0.0061 µM	–	–
3.5 h	154 mL/min/kg	0.37 h	54.9 mL/min/kg	0.85 h	5.95 mL/min/kg	O=C(c1ccc2c(c1)OCCO2)c1c[nH]c(-c2c[nH]c3ccccc23)n1	0.214 µM	0.119 µM	0.159 µM	–
–	–	–	–	–	–	COc1cc(C(=O)c2c[nH]c(-c3c[nH]c4ccccc34)n2)cc2c1OCCCO2	0.0477 µM	0.0382 µM	0.0322 µM	–

SMILES	t1/2 [2]	CLint scaled ([13]; liver microsomes)	t1/2 [15]	CLint scaled ([16]; liver microsomes)	t1/2 [17]	CLint scaled ([18]; liver microsomes)	IC50 (RPMI-7951)	IC50 (M14)	IC50 (A-375 [14])	also measured
COc1cc(C(=O)c2c[nH]c(-c3c[nH]c4ccccc34)n2)cc2c1OC=CO2	2.69 h	40.3 mL/min/kg	1.42 h	13.1 mL/min/kg	3.57 h	7.7 mL/min/kg	0.0033 µM	0.0012 µM	0.0011 µM	inhibition (Bos taurus): Active; IC50 (PC-3): 0.0152 µM; Activity (A-375 [1]): Active; Activity (A-375 [3]): Active; Activity (A-375 [4]): Active; IC50 [5]: 0.0815 µM; Ratio IC50 [6]: 1.9; Activity (Mus musculus [7]): Non-Toxic; inhibition in vivo at 30 mg/kg (A-375 [8]): 73.9%; Activity (Mus musculus [9]): Non-Toxic; IC50 [10]: 0.0076 µM; IC50 (DU-145): 0.0422 µM; Ratio IC50 [11]: 0.5; inhibition in vivo at 15 mg/kg (A-375 [12]): 54.8%
